SUMO HTRF inh = inhibitors of human SUMOylation (UBC9) | inhibition, % at 35 µM | HTRF SUMOylation assay, SAE1/SAE2 + UBC9, in vitro | hit rate 0.36% among 290,000 | AID 2006; in the data active means inhibition above about 50%, passing the limit was not always enough; inconclusive means no clear call, values can overlap the other calls
Target sequence (P63279 whole entry, looked up): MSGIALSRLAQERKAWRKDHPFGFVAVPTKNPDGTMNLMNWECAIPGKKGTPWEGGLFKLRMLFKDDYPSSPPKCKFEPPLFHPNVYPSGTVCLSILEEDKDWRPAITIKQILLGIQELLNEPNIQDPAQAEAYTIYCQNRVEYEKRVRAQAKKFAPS
HKDC1 inhibitor = blocks human hexokinase HKDC1 activity | recombinant HKDC1, G6PDH/diaphorase resazurin coupled fluorescence | inhibition, % at 20 µM | hit rate 0.16% among 340,000;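 active means inhibition above about 35% when tested at 20 µM, limit read from the data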;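 further: plate controls were DMSO wells with enzyme for no effect and DMSO wells lacking enzyme for full effect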
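Material – in-house recombinant HK5 (HKDC1) enzyme · Quantity – HKDC1 at 5 µg/mL · Buffer or medium – pH 8.0 Tris buffer with 10 mM MgCl2 · Reagent – glucose with 1 mM ATP · Dosing – single 20 µM dose · Times – reaction time 90 min, room temperature, protected from light · Technique – resorufin fluorescence at 613 nm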
Diaph inh CS = counter-screen for diaphorase-based assays: diaphorase inhibitors and chemical oxidizers. diaphorase resazurin-to-resorufin fluorescence, NADH, 16 min; bacterial (C. kluyveri) enzyme, not human. inhibition, % at 20 µM. hit rate 0.69% among 190,000. AID 1217;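 active means primary screen inhibition at 20 µM above a set limit, cut at about 50% in these data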;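 further: plate controls were DMSO with full reaction for no effect and wells lacking NADH for full effect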
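Test system: Clostridium kluyveri diaphorase enzyme / Quantity: diaphorase at 0.14 U/mL in enzyme working solution / Incubation: 16-min room-temperature incubation before reading / Benchmarks: NADH-free wells as positive control, DMSO-only neutral wells / Signal: resorufin fluorescence 544/590 nm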
p97 inhibitor = human p97 ATPase inhibition; P55072; recombinant p97 ATPase, Kinase-Glo ATP luminescence, 3 h; hit rate 0.42% among 220,000; inhibition, % at 8 µM; in the data active means inhibition above about 15%;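 further: 0% = DMSO vehicle and 100% = wells lacking enzyme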
G6PDH counter = inhibits Leuconostoc G6PDH, flagging false hits in G6PDH-based assays; Purified L. mesenteroides G6PDH, diaphorase/resazurin coupled fluorescence, 45 min; inhibition, % at 5 µM; hit rate 0.12% among 200,000; AID 1020; in the data active means inhibition above about 50%
p97 confirm = human p97 ATPase inhibition, confirmation | shares compounds with p97 inhibitor | recombinant p97 ATPase, Kinase-Glo ATP luminescence | inhibition, % at 8 µM | hit rate 44% among 760 | AID 1517;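 active means percent inhibition of p97 ATPase above a set limit, the primary screen's mean plus 3 SD, cut at about 15% in these data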;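 further: 0% = DMSO wells and 100% = wells lacking p97 protein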
HKDC1 act conf = confirmation of human HKDC1 activators; shares compounds with HKDC1 inhibitor; recombinant HKDC1, G6PDH/diaphorase resazurin fluorescence; hits give low values; inhibition, % at 20 µM; hit rate 14% among 740; AID 504708;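 active means inhibition at or below a set negative limit, negative inhibition meaning the enzyme was activated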
Numbers without * were called inactive; ? = inconclusive; nt = not tested or not shown. The list is not random: actives were taken first. Their share in the collection is about 0.95%.

SMILES	SUMO HTRF inh	HKDC1 inhibitor	Diaph inh CS	p97 inhibitor	G6PDH counter	p97 confirm	HKDC1 act conf
O=C(Nc1cccc([N+](=O)[O-])c1)C1COc2ccccc2O1 (centres undefined)	13.3	-5.4	nt	nt	nt	nt	nt
CCOC(=O)CNC(=O)c1ccc2[nH]c3ccccc3c2c1	7.9	-5.6	13.4	15.4*	1.9	11.2	nt
O=C(Nc1ccc(Cl)cc1)Nc1nnc(-c2ccncc2)s1	-6.5	16.9	5.1	6.5	1.4	nt	nt
COc1ccc(N2C(=O)C3C(c4ccc(OC)cc4O)NC(Cc4ccccc4)(C(=O)O)C3C2=O)cc1 (centres undefined)	14.0	-7.2	6.7	17.6*	1.6	7.2	nt
CC(C)CC(C(=O)Nc1cccc(O)c1)N1C(=O)c2ccccc2C1=O (centres undefined)	-3.6	0.6	nt	nt	nt	nt	nt
O=C(Nc1ccc2nc(-c3ccco3)c(-c3ccco3)nc2c1)NC1CC1	?	50.2*	79.7*	30.6*	22.2	24.5*	-1.4
COc1ccc(-c2csc(NC(=S)NC(=O)c3cccs3)n2)cc1Br	30.3	-2.5	nt	-5.1	nt	nt	nt
CC(=O)N1CCN(c2nnc(-c3ccccc3)c3ccccc23)CC1	-11.5	-2.1	nt	nt	nt	nt	nt
CC1=NN(c2ccccc2)C(=O)/C1=C\c1ccc(Oc2ccc([N+](=O)[O-])cc2[N+](=O)[O-])cc1	94.6*	22.6	36.9	23.1*	-13.2	8.8	nt
Cc1cccc(N=C2NN=C(c3ccc4c(c3)OCCO4)CS2)c1	-15.5	-61.7	12.2	-2.5	3.8	nt	-19.5
CC(C)C(C(=O)O)N1C(=O)/C(=C/C=C/c2ccco2)SC1=S (centres undefined)	75.5*	50.5*	48.5	19.0*	11.7	7.2	19.0
O=C(N/N=C/C(Br)=C/c1ccccc1)C(O)c1ccccc1 (centres undefined)	-12.0	-4.7	nt	-8.0	nt	nt	nt
CC(=O)c1ccc(N2CCN(C(=O)c3cc(S(=O)(=O)N4CCOCC4)ccc3C)CC2)cc1	nt	3.3	nt	nt	nt	nt	nt
Cc1oc2c(c1C(=O)c1ccccc1)C(=O)C(=O)c1ccccc1-2	93.1*	42.2*	57.7*	31.3*	60.2*	28.8*	51.8
Cn1c(CCN2CCN(c3ccccn3)CC2)nc2cc(NC(=O)COc3ccccc3)ccc21	16.9	0.9	nt	nt	nt	nt	nt
C#CCOCCOCCOCCNc1nc(N2CCN(C(=O)C(Cc3ccc(O)cc3)n3cc(C(N)C(C)CC)nn3)CC2)nc(N2CCN(C(=O)C(Cc3ccc(O)cc3)n3cc(C(N)C(C)CC)nn3)CC2)n1 (centres undefined)	11.0	-2.0	-5.6	6.0	13.3	nt	nt
O=c1sc2ccccc2n1COc1ccc(Cl)cc1	-11.8	1.8	8.8	2.6	0.8	nt	nt
O=C1NNC(c2ccccc2)=N/C1=C\c1ccccc1Cl	81.2	11.1	nt	17.5*	nt	18.3*	nt
Cc1ccc(SSc2cc(C)ccc2N)c(N)c1	nt	-44.3	nt	nt	nt	nt	-20.9
Oc1ccc(/C=N/NC(=S)Nc2cccnc2)c(O)c1	-32.7	-40.3	21.0	19.4*	-13.9	25.6*	14.6
O=c1[nH]c(C(Cl)Cl)nc2sc3c(c12)CCN(Cc1ccccc1)C3	39.5	21.9	17.9	9.4	-0.5	nt	nt
COc1cc(/C=C2\C(=O)N(c3ccccc3)N=C2C)ccc1Oc1ccc([N+](=O)[O-])cc1[N+](=O)[O-]	nt	16.3	33.2	17.6*	-8.3	8.7	nt
CCN(CC(=O)NCc1ccc(F)cc1)C(=O)c1cccnc1SC	-5.1	-4.8	nt	nt	nt	nt	nt
O=C(NCC(O)CO)c1ccc2[nH]c3ccccc3c2c1 (centres undefined)	30.0	-2.5	9.0	9.4	5.6	nt	nt
O=C(O)c1ccc(NC2=C/C(=N/S(=O)(=O)c3ccccc3)c3ccccc3C2=O)cc1	?	71.9*	-43.2	18.0*	41.4	22.8*	76.0
CCOC(=O)c1c(-c2ccccc2)c[nH]c1C	nt	-4.1	nt	nt	nt	nt	nt
COc1ccc(-n2nc3cc(N)c(Br)cc3n2)cc1	8.1	8.9	nt	nt	nt	nt	nt
O=C1NN(c2ccc(F)c(Cl)c2)C(=O)/C1=C\c1cccc(OC(=O)c2cccs2)c1	6.2	43.7*	16.4	16.3*	0.4	14.6	27.0
CCc1ccc(S(=O)(=O)/N=C2\C=C(Nc3cccc(C(=O)O)c3)C(=O)c3ccccc32)cc1	?	52.7*	nt	nt	nt	nt	64.8
COc1ccc(C(=O)c2ccc(Cl)cc2)c(OC)c1OC	nt	-5.8	nt	nt	nt	nt	nt

Bioassay records as filed in PubChem.
